According to ChEMBL document CHEMBL5674867, “The SUV39H1 inhibitor chaetocin induces differentiation and shows synergistic cytotoxicity with other epigenetic drugs in acute myeloid leukemia cells” (Blood Cancer J, 2015):
The source made the active and inactive calls. No cut-off for these calls is given here.

Assays:
KG-1a [1] = assay: Induction of myeloid differentiation in human KG-1a cells at 20 nM assessed as reduction of nucleus to cytoplasm ratio measured after 12 hrs by Liu's staining method; assay type: functional, cell-based
How it was run: (§1)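 Cells exposed 12 h were spun onto slides by cytospin. They were stained with Liu's reagent A for 1 min, then reagent B for 2.5 min, and morphology was examined by light microscopy.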

[2] = molecular target: T1, Histone-lysine N-methyltransferase SUV39H1 (Homo sapiens) (UniProt O43463); conditions: HL-60, dose 20.0 nM, time 48.0 hrs
T1 sequence (whole entry): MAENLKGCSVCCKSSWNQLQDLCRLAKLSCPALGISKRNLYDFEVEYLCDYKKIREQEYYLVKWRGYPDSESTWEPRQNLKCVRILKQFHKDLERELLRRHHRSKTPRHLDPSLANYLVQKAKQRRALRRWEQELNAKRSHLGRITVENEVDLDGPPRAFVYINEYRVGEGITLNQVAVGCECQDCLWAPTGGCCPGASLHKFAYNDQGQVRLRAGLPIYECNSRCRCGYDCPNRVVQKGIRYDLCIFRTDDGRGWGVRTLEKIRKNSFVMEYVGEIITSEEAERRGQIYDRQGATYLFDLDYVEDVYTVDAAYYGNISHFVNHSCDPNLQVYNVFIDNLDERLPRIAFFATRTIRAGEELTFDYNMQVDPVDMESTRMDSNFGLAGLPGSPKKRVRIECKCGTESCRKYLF

HL-60 [3] = assay: Induction of myeloid differentiation in human HL-60 cells at 20 nM assessed as increase in CD11b mRNA expression measured after 48 hrs by RT-PCR assay; assay type: functional, cell-based
How it was run: (§2)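 Treatment was 48 h. Total RNA (1 µg) was reverse transcribed, then SYBR green real-time PCR was run with actin as internal control: 95 °C 5 min, then 30 cycles of 95 °C/45 s, 60 °C/45 s, 72 °C/45 s. Mean ± s.e. of three independent experiments, compared with untreated control.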

U-937 [4] = assay: Induction of myeloid differentiation in human U-937 cells at 20 nM assessed as decrease in G9a mRNA expression measured after 48 hrs by RT-PCR assay; assay type: functional, cell-based; how it was run: as §2
KG-1a [5] = assay: Induction of myeloid differentiation in human KG-1a cells at 20 nM assessed as decrease in SUV39H1 mRNA expression measured after 48 hrs by RT-PCR assay; assay type: functional, cell-based; how it was run: as §2
U-937 [6] = assay: Induction of myeloid differentiation in human U-937 cells at 20 nM assessed as increase in CD11b mRNA expression measured after 48 hrs by RT-PCR assay; assay type: functional, cell-based; how it was run: as §2
[7] = molecular target: T1, Histone-lysine N-methyltransferase SUV39H1 (Homo sapiens); conditions: U-937, dose 20.0 nM, time 48.0 hrs
[8] = molecular target: T1, Histone-lysine N-methyltransferase SUV39H1 (Homo sapiens); conditions: KG-1a, dose 20.0 nM, time 48.0 hrs
KG-1a [9] = assay: Induction of myeloid differentiation in human KG-1a cells at 20 nM in combination with 0.5 uM SAHA measured after 12 hrs by Liu's staining method; assay type: functional, cell-based
How it was run: (§3)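 Cells received single epigenetic inhibitors or combinations and were collected by cytospin. After Liu's staining (reagent A 1 min, reagent B 2.5 min), differentiated cells were counted under a light microscope. Mean ± s.e. of three independent experiments.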

HL-60 [10] = assay: Induction of myeloid differentiation in human HL-60 cells at 20 nM in combination with 0.5 uM SAHA measured after 12 hrs by Liu's staining method; assay type: functional, cell-based; how it was run: as §3
KG-1a [11] = assay: Induction of myeloid differentiation in human KG-1a cells at 20 nM assessed as appearance of nuclear segmentation measured after 12 hrs by Liu's staining method; assay type: functional, cell-based; how it was run: as §1
[12] = molecular target: T1, Histone-lysine N-methyltransferase SUV39H1 (Homo sapiens); conditions: KG-1a, dose 20.0 nM, time 48.0 hrs; remark: listed apart in the source
HL-60 [13] = assay: Induction of myeloid differentiation in human HL-60 cells at 20 nM assessed as decrease in SUV39H1 mRNA expression measured after 48 hrs by RT-PCR assay; assay type: functional, cell-based; how it was run: as §2
HL-60 [14] = assay: Induction of myeloid differentiation in human HL-60 cells at 20 nM assessed as decrease in G9a mRNA expression measured after 48 hrs by RT-PCR assay; assay type: functional, cell-based; how it was run: as §2
U-937 [15] = assay: Induction of myeloid differentiation in human U-937 cells at 20 nM assessed as decrease in SUV39H1 mRNA expression measured after 48 hrs by RT-PCR assay; assay type: functional, cell-based; how it was run: as §2
HL-60 [16] = assay: Induction of myeloid differentiation in human HL-60 cells at 20 nM assessed as appearance of nuclear segmentation measured after 12 hrs by Liu's staining method; assay type: functional, cell-based; how it was run: as §1
[17] = molecular target: T1, Histone-lysine N-methyltransferase SUV39H1 (Homo sapiens); conditions: U-937, dose 20.0 nM, time 48.0 hrs; remark: listed apart in the source
HL-60 [18] = assay: Induction of myeloid differentiation in human HL-60 cells at 20 nM assessed as reduction of nucleus to cytoplasm ratio measured after 12 hrs by Liu's staining method; assay type: functional, cell-based; how it was run: as §1
[19] = molecular target: T1, Histone-lysine N-methyltransferase SUV39H1 (Homo sapiens); conditions: KG-1a, dose 20.0 nM, time 48.0 hrs; remark: listed apart in the source
U-937 [20] = assay: Induction of myeloid differentiation in human U-937 cells at 20 nM in combination with 0.5 uM SAHA measured after 12 hrs by Liu's staining method; assay type: functional, cell-based; how it was run: as §3
[21] = molecular target: T1, Histone-lysine N-methyltransferase SUV39H1 (Homo sapiens); conditions: KG-1a, dose 20.0 nM, time 48.0 hrs; remark: listed apart in the source
KG-1a [22] = assay: Induction of myeloid differentiation in human KG-1a cells at 20 nM assessed as decrease in G9a mRNA expression measured after 48 hrs by RT-PCR assay; assay type: functional, cell-based; how it was run: as §2
[23] = molecular target: T1, Histone-lysine N-methyltransferase SUV39H1 (Homo sapiens); conditions: U-937, dose 20.0 nM, time 48.0 hrs; remark: listed apart in the source
[24] = molecular target: T1, Histone-lysine N-methyltransferase SUV39H1 (Homo sapiens); conditions: HL-60, dose 20.0 nM, time 48.0 hrs; remark: listed apart in the source
[25] = molecular target: T1, Histone-lysine N-methyltransferase SUV39H1 (Homo sapiens); conditions: U-937, dose 20.0 nM, time 48.0 hrs; remark: listed apart in the source
[26] = molecular target: T1, Histone-lysine N-methyltransferase SUV39H1 (Homo sapiens); conditions: HL-60, dose 20.0 nM, time 48.0 hrs; remark: listed apart in the source
[27] = molecular target: T1, Histone-lysine N-methyltransferase SUV39H1 (Homo sapiens); conditions: HL-60, dose 20.0 nM, time 48.0 hrs; remark: listed apart in the source
KG-1a [28] = assay: Induction of myeloid differentiation in human KG-1a cells at 20 nM assessed as increase in CD11b mRNA expression measured after 48 hrs by RT-PCR assay; assay type: functional, cell-based; how it was run: as §2
KG-1a [29] = assay: Cytotoxicity against human KG-1a cells at 20 nM assessed as decrease in cell viability in combination with 50 nM JQ-1 measured after 24 hrs by MTT assay; assay type: functional, cell-based
KG-1a [30] = assay: Induction of myeloid differentiation in human KG-1a cells at 50 nM in combination with 20 nM chaetocin measured after 12 hrs by Liu's staining method; assay type: functional, cell-based; how it was run: as §3
HL-60 [31] = assay: Cytotoxicity against human HL-60 cells at 20 nM assessed as decrease in cell viability in combination with 50 nM JQ-1 measured after 24 hrs by MTT assay; assay type: functional, cell-based
HL-60 [32] = assay: Induction of myeloid differentiation in human HL-60 cells at 50 nM in combination with 20 nM chaetocin measured after 12 hrs by Liu's staining method; assay type: functional, cell-based; how it was run: as §3
U-937 [33] = assay: Cytotoxicity against human U-937 cells at 20 nM assessed as decrease in cell viability in combination with 50 nM JQ-1 measured after 24 hrs by MTT assay; assay type: functional, cell-based
U-937 [34] = assay: Induction of myeloid differentiation in human U-937 cells at 50 nM in combination with 20 nM chaetocin measured after 12 hrs by Liu's staining method; assay type: functional, cell-based; how it was run: as §3
U-937 [35] = assay: Induction of myeloid differentiation in human U-937 cells at 50 nM measured after 12 hrs by Liu's staining method; assay type: functional, cell-based; how it was run: as §3
KG-1a [36] = assay: Induction of myeloid differentiation in human KG-1a cells at 50 nM measured after 12 hrs by Liu's staining method; assay type: functional, cell-based; how it was run: as §3
HL-60 [37] = assay: Induction of myeloid differentiation in human HL-60 cells at 50 nM measured after 12 hrs by Liu's staining method; assay type: functional, cell-based; how it was run: as §3

CN1C(=O)[C@@]23C[C@]4([C@]56C[C@@]78SS[C@@](CO)(C(=O)N7[C@H]5Nc5ccccc56)N(C)C8=O)c5ccccc5N[C@@H]4N2C(=O)[C@]1(CO)SS3
Activity (KG-1a [1]): Active | inhibition [2]: Active | Activity (HL-60 [3]): Active | Activity (U-937 [4]): inactive | Activity (KG-1a [5]): Active | Activity (U-937 [6]): Active | inhibition [7]: inactive | inhibition [8]: Active | Activity (KG-1a [9]): inactive | Activity (HL-60 [10]): inactive | Activity (KG-1a [11]): Active | inhibition [12]: Active | Activity (HL-60 [13]): Active | Activity (HL-60 [14]): Active | Activity (U-937 [15]): inactive | Activity (HL-60 [16]): Active | inhibition [17]: inactive | Activity (HL-60 [18]): Active | inhibition [19]: Active | Activity (U-937 [20]): inactive | inhibition [21]: Active | Activity (KG-1a [22]): Active | inhibition [23]: inactive | inhibition [24]: Active | inhibition [25]: inactive | inhibition [26]: Active | inhibition [27]: Active | Activity (KG-1a [28]): Active

CN1C(=O)[C@@]23C[C@]4([C@]56C[C@@]78SS[C@@](CO)(C(=O)N7[C@H]5Nc5ccccc56)N(C)C8=O)c5ccccc5N[C@@H]4N2C(=O)[C@]1(CO)SS3.Cc1sc2c(c1C)C(c1ccc(Cl)cc1)=N[C@@H](CC(=O)OC(C)(C)C)c1nnc(C)n1-2
Activity (KG-1a [29]): Active | Activity (KG-1a [30]): inactive | Activity (HL-60 [31]): Active | Activity (HL-60 [32]): inactive | Activity (U-937 [33]): inactive | Activity (U-937 [34]): inactive

CN1C(=O)[C@@]23C[C@]4([C@]56C[C@@]78SS[C@@](CO)(C(=O)N7[C@H]5Nc5ccccc56)N(C)C8=O)c5ccccc5N[C@@H]4N2C(=O)[C@]1(CO)SS3.O=C(CCCCCCC(=O)Nc1ccccc1)NO
Activity (KG-1a [9]): inactive | Activity (HL-60 [10]): inactive | Activity (U-937 [20]): inactive

Cc1sc2c(c1C)C(c1ccc(Cl)cc1)=N[C@@H](CC(=O)OC(C)(C)C)c1nnc(C)n1-2
Activity (U-937 [35]): Active | Activity (KG-1a [36]): Active | Activity (HL-60 [37]): Active
